Experimental data from ChEMBL document CHEMBL1126156, “Multivariate analysis by the minimum spanning tree method of the structural determinants of diphenylethylenes and triphenylacrylonitriles implicated in estrogen receptor binding, protein kinase C activity, and MCF7 cell proliferation” (J Med Chem, 1992).

What was measured:
MCF7S [1] = test: Cytotoxic effect on MCF-7 cell proliferation; assay type: functional; conditions: Homo sapiens
Summary of the method: (§1)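 MCF-7 cells in phenol red-free charcoal-treated medium given 10⁻⁶ M E2 plus test compound (3–10 μM), 6 days of growth. DNA expressed as percent of E2-treated cells. IC30 is the concentration giving 30% inhibition. Percent inhibition taken at 10⁻⁵ M, or at 10⁻⁶ M in a second series. Means of two experiments.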

MCF7S [2] = test: Agonist activity against MCF-7 cell proliferation; assay type: functional, cell-based; conditions: Homo sapiens
Summary of the method: (§2)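 MCF-7 cells grown in phenol red-free medium with 5% dextran-coated charcoal-treated serum, tested 10 pM to 1 μM. DNA content read after growth. Agonism expressed relative to the maximum response with E2 (=100%), whatever the concentration. EC50 (50% of maximum response) taken from two separate experiments.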

BT-20 [3] = test: (§3) Cytotoxic effect on ER-negative BT20 cell proliferation; assay type: functional, Homo sapiens; parameters: concentration or dose not given beside the values
Summary of the method: (§4)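 ER-negative BT20 cells, no E2, test compound at 3–10 μM for 6 days. DNA read as percent of untreated control. IC30 is the concentration inhibiting growth by 30%; percent inhibition taken at 10⁻⁵ M. Means of two experiments, triplicate wells.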

[4] = molecular target: T1, Protein kinase C, PKC; classical (Rattus norvegicus) (UniProt P05696+P68403+P63319); test: Percent stimulation or inhibition of protein kinase C III activity for phosphatidylserine (PS) in the presence of [Ca2+].; assay type: protein assay; parameters: concentration or dose not given beside the values; conditions: values are per cent of control
Summary of the method: (§5)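 Purified type III (α) PKC from rat brain soluble fraction. Substrate calf thymus H1 histone with 0.1 mM Ca2+, 5 mM magnesium acetate, 10 μM [32P]ATP and 2 μg/mL phosphatidylserine, no diolein. Most compounds at 10⁻⁴ M, given as percent of control activity.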

MCF7S [5] = test: Agonistic activity in MCF-7 cell proliferation.; assay type: functional, Homo sapiens; summary of the method: as §2
MCF7S [6] = test: Cytostatic activity against MCF-7 cell proliferation.; assay type: functional, Homo sapiens; parameters: concentration or dose not given beside the values; summary of the method: as §1
MCF7S [7] = test: (§6) Antagonist activity against MCF-7 cell proliferation; assay type: functional, cell-based; conditions: Homo sapiens
Summary of the method: (§7)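 Phenol red-free MCF-7 cultures with 5% dextran-coated charcoal-treated serum, stimulated by 0.1 nM E2. Proliferation read as DNA content after 8 days relative to E2 alone. Percent antagonism is the inhibition at 10⁻⁶ M test compound versus 10⁻¹⁰ M E2. IC50 (50% of maximum response) from two separate experiments.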

BT-20 [8] = test: as §3; assay type: functional; conditions: Homo sapiens; summary of the method: as §4
MCF7S [9] = test: as §6; assay type: functional, Homo sapiens; summary of the method: as §7
Rattus norvegicus [10] = organism: Rattus norvegicus; test: Percent stimulation or inhibition of protein kinase C III activity for protamine sulfate in the presence of EGTA.; parameters: concentration or dose not given beside the values; conditions: values are per cent of control
Summary of the method: (§8)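 Rat brain type III (α) PKC, purified, with protamine sulfate as substrate and 0.5 mM EGTA in place of Ca2+, phosphatidylserine and diolein; 5 mM magnesium acetate, 10 μM [32P]ATP. Most compounds at 10⁻⁴ M; percent of control activity.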

[11] = molecular target: T1, Protein kinase C, PKC; classical (Rattus norvegicus); test: The percent stimulation or inhibition of protein kinase C III activity was determined for phosphatidylserine (PS) and diolein(PS+DO) in the presence of [Ca2+]; assay type: protein assay; parameters: concentration or dose not given beside the values; conditions: values are per cent of control
Summary of the method: (§9)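 Type III (α) PKC purified from rat brain soluble fraction, assayed with calf thymus H1 histone, 0.1 mM Ca2+, 5 mM magnesium acetate, 10 μM [32P]ATP, 2 μg/mL phosphatidylserine plus 0.2 μg/mL diolein. Compounds mostly at 10⁻⁴ M; activity expressed as percent of control.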

[12] = molecular target: Estrogen receptor (Bos taurus) (UniProt Q9XSB5+P49884); test: Relative binding affinity for calf uterus estrogen receptor after 2 hr at 0 degree C; assay type: protein assay
Summary of the method: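 Calf uterus cytosol ER incubated 2 h at 0 °C with [6,7-3H]-17β-estradiol and competitor. RBA given relative to estradiol (=100%), mean of at least four determinations.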

Rattus norvegicus [13] = organism: Rattus norvegicus; test: Percent stimulation or inhibition of protein kinase C with EGTA for protamine sulfate; conditions: concentration not given here; summary of the method: as §8
[14] = molecular target: T1, Protein kinase C, PKC; classical (Rattus norvegicus); test: (§10) Percent stimulation or inhibition of protein kinase C with [Ca2+] for phosphatidylserine and diolein(PS+DO); assay type: protein assay; summary of the method: as §9
MCF7S [15] = test: Cytostatic activity against MCF-7 cell proliferation; assay type: functional, Homo sapiens
Summary of the method: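 MCF7 (ER-positive) human breast cancer cells grown in 24-well plates in phenol red-free medium with 5% dextran-coated charcoal, with 10⁻⁶ M E₂ added. Cells exposed to compound for 6 days, then DNA measured and expressed as percent of E₂-alone DNA. Triplicate wells per experiment; values are means of two experiments.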

[16] = molecular target: T1, Protein kinase C, PKC; classical (Rattus norvegicus); test: Percent stimulation or inhibition of protein kinase C with [Ca2+] for phosphatidylserine (PS); assay type: protein assay; conditions: values are per cent of control; summary of the method: as §5
[17] = molecular target: T1, Protein kinase C, PKC; classical (Rattus norvegicus); test: as §10; assay type: protein assay; parameters: concentration or dose not given beside the values; conditions: values are per cent of control; summary of the method: as §9

| SMILES | EC50 (MCF7S [2]) [µM] | residual activity [4] [%] | IC50 (MCF7S [7]) [µM] | residual activity (Rattus norvegicus [10]) [%] | residual activity [11] [%] | RBA [12] [%] | inhibition (Rattus norvegicus [13]) [%] | inhibition ([14]; concentration not given here) [%] | residual activity [16] [%] | residual activity [17] [%] | residual activity ([14]; values are per cent of control) [%] | IC30 (MCF7S [1]) [µM] | Inhibition (BT-20 [3]) [%] | Agonism (MCF7S [5]) [%] | Inhibition (MCF7S [6]) [%] | IC30 (BT-20 [8]) [µM] | Antagonism (MCF7S [9]) [%] | Inhibition (MCF7S [15]) [%] |
| --- | --- | --- | --- | --- | --- | --- | --- | --- | --- | --- | --- | --- | --- | --- | --- | --- | --- | --- |
| CC/C(=C(/c1ccc(O)cc1)c1ccc(OCCN(C)C)cc1)c1ccccc1 | – | 32 | – | 100 | 14 | – | – | – | – | – | – | – | – | 61 | – | – | – | 74 |
| Cc1ccc(/C(=C(\C#N)c2ccc(O)cc2)c2ccc(O)cc2)cc1 | – | – | – | – | – | – | – | – | 88 | 68 | 68 | – | – | 73 | 54 | – | – | – |
| CCN(CC)CCOc1ccc(C(C#N)=C(c2ccc(O)cc2)c2ccc(O)cc2)cc1 | 0.0008 | 7 | 0.2 | 105 | 0 | – | – | – | – | – | – | 6 | 50 | 45 | 68 | 3 | 50 | – |

Further lines, with some results ahead:

| EC50 (MCF7S [2]) [µM] | residual activity [4] [%] | IC50 (MCF7S [7]) [µM] | residual activity (Rattus norvegicus [10]) [%] | residual activity [11] [%] | RBA [12] [%] | inhibition (Rattus norvegicus [13]) [%] | inhibition ([14]; concentration not given here) [%] | residual activity [16] [%] | residual activity [17] [%] | residual activity ([14]; values are per cent of control) [%] | SMILES | IC30 (MCF7S [1]) [µM] | Inhibition (BT-20 [3]) [%] | Agonism (MCF7S [5]) [%] | Inhibition (MCF7S [6]) [%] | IC30 (BT-20 [8]) [µM] | Antagonism (MCF7S [9]) [%] | Inhibition (MCF7S [15]) [%] |
| --- | --- | --- | --- | --- | --- | --- | --- | --- | --- | --- | --- | --- | --- | --- | --- | --- | --- | --- |
| > 1 | 118 | > 1 | 78 | 86 | – | – | – | – | – | – | CC(C)CCOc1ccc(C(=C(C#N)c2ccccc2)c2ccc(OCCC(C)C)cc2)cc1 | > 10 | 37 | 0 | 3 | 9 | 0 | – |
| 0.00084 | 18 | 0.325 | 85 | 8 | 0.03 | – | – | – | – | – | CC(C)N(CCOc1ccc(C(=C(C#N)c2ccccc2)c2ccc(OCCN(C(C)C)C(C)C)cc2)cc1)C(C)C | 2.7 | 89 | 29 | 97 | 3.2 | 79 | – |
| – | – | – | 88 | – | – | 88 | 57 | – | – | – | CN(C)c1ccc(C(=C(C#N)c2ccccc2)c2ccc(N(C)C)cc2)cc1 | – | – | 85 | 48 | – | – | – |
